Reference: ChEMBL document CHEMBL1124366, “Synthesis and biological properties of N63-carboxamides of teicoplanin antibiotics. Structure-activity relationships” (J Med Chem, 1989)
In brackets after ≈: the same amount, converted by molar mass.

Tests used:
Proteus vulgaris = experiment: In vitro minimum inhibitory concentration against Proteus vulgaris X 19 ATCC 881; type: functional
[1] = tested on: Staphylococcus epidermidis; experiment: In vitro minimum inhibitory concentration against Staphylococcus epidermis ATCC 12228; type: functional
[2] = tested on: Ac2-L-Lys-D-Ala-D-Ala peptide; experiment: Association constant with Ac2-L-Lys-D-Ala-D-Ala
In short: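 UV difference spectroscopy at 24 ± 2 °C in 4-cm unthermostated cells. Antibiotic was at 30 μM in 10% MeOH in sodium phosphate buffer, pH 9, and titrated with Ac2-L-Lys-D-Ala-D-Ala. ΔA was monitored at 294 nm. Ka was taken from the slope of a Scatchard plot.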

Streptococcus pneumoniae = experiment: In vitro minimum inhibitory concentration against Streptococcus pneumoniae UC41; type: functional
Pseudomonas aeruginosa = experiment: In vitro minimum inhibitory concentration against Pseudomonas aeruginosa ATCC 10145; type: functional
Streptococcus pyogenes [3] = experiment: Subcutaneously administration into mice infected with Streptococcus pyogenes C 203; type: functional; settings: sc
In short: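 Mice (five per treatment group, five groups) infected intraperitoneally with about 10⁵ cells of Strep. pyogenes C 203, about 100× the LD50. ED50 (mg/kg) was calculated from the percentage of mice surviving at each dose on day 7.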

Escherichia coli = experiment: In vitro minimum inhibitory concentration against Escherichia coli SKF 12140; type: functional
Enterococcus faecalis = experiment: In vitro minimum inhibitory concentration against Streptococcus faecalis ATCC 7080; type: functional
Streptococcus pyogenes [4] = experiment: In vitro minimum inhibitory concentration against Streptococcus pyogenes C 203; type: functional
Staphylococcus aureus = experiment: In vitro minimum inhibitory concentration against Staphylococcus aureus Tour; type: functional
[5] = tested on: Staphylococcus haemolyticus; experiment: In vitro minimum inhibitory concentration against Staphylococcus hemolyticus 602 cell line; type: functional; settings: strain 602

MIC (Proteus vulgaris)	MIC [1]	Ka [2]	MIC (Streptococcus pneumoniae)	MIC (Pseudomonas aeruginosa)	MIC (Escherichia coli)	MIC (Enterococcus faecalis)	MIC (Streptococcus pyogenes [4])	MIC (Staphylococcus aureus)	SMILES	ED50 (Streptococcus pyogenes [3])	MIC [5]
> 128 µg/mL	0.12 µg/mL (≈ 0.0856 µM)	32000 M⁻¹	1 µg/mL (≈ 0.713 µM)		> 128 µg/mL	1 µg/mL (≈ 0.713 µM)	0.5 µg/mL (≈ 0.357 µM)	0.5 µg/mL (≈ 0.357 µM)	CC(=O)N[C@@H]1[C@H](O[C@@H]2c3ccc(c(Cl)c3)Oc3cc4cc(c3O)Oc3ccc(cc3Cl)C[C@H]3NC(=O)[C@H](N)c5ccc(O)c(c5)Oc5cc(O)cc(c5)[C@H](NC3=O)C(=O)N[C@H]4C(=O)N[C@H]3C(=O)N[C@@H]2C(=O)N[C@H](C(=O)O)c2cc(O)cc(O)c2-c2cc3ccc2O)O[C@@H](CO)[C@@H](O)[C@@H]1O	2.46 mg/kg	
64 µg/mL (≈ 49.9 µM)	0.06 µg/mL (≈ 0.0468 µM)		0.06 µg/mL (≈ 0.0468 µM)	64 µg/mL (≈ 49.9 µM)	8 µg/mL (≈ 6.23 µM)	0.12 µg/mL (≈ 0.0935 µM)	0.06 µg/mL (≈ 0.0468 µM)	0.06 µg/mL (≈ 0.0468 µM)	CN(C)CCN(C)C(=O)[C@H]1NC(=O)[C@H]2NC(=O)[C@H](NC(=O)[C@@H]3NC(=O)[C@H]4NC(=O)[C@@H](Cc5ccc(c(Cl)c5)Oc5cc3cc(c5O)Oc3ccc(cc3Cl)[C@H]2O)NC(=O)[C@H](N)c2ccc(O)c(c2)Oc2cc(O)cc4c2)c2ccc(O)c(c2)-c2c(O)cc(O)cc21	1.25 mg/kg	0.06 µg/mL (≈ 0.0468 µM)
32 µg/mL (≈ 25.5 µM)	0.03 µg/mL (≈ 0.0239 µM)		0.12 µg/mL (≈ 0.0956 µM)	32 µg/mL (≈ 25.5 µM)	4 µg/mL (≈ 3.19 µM)	0.12 µg/mL (≈ 0.0956 µM)	0.06 µg/mL (≈ 0.0478 µM)	0.06 µg/mL (≈ 0.0478 µM)	CNCCNC(=O)[C@H]1NC(=O)[C@H]2NC(=O)[C@H](NC(=O)[C@@H]3NC(=O)[C@H]4NC(=O)[C@@H](Cc5ccc(c(Cl)c5)Oc5cc3cc(c5O)Oc3ccc(cc3Cl)[C@H]2O)NC(=O)[C@H](N)c2ccc(O)c(c2)Oc2cc(O)cc4c2)c2ccc(O)c(c2)-c2c(O)cc(O)cc21	2.2 mg/kg	0.06 µg/mL (≈ 0.0478 µM)

Continued, compound first:

SMILES	MIC (Proteus vulgaris)	MIC [1]	Ka [2]	MIC (Streptococcus pneumoniae)	MIC (Pseudomonas aeruginosa)	MIC (Escherichia coli)	MIC (Enterococcus faecalis)	MIC (Streptococcus pyogenes [4])	MIC (Staphylococcus aureus)	ED50 (Streptococcus pyogenes [3])	MIC [5]
N[C@H]1C(=O)N[C@@H]2Cc3ccc(c(Cl)c3)Oc3cc4cc(c3O)Oc3ccc(cc3Cl)[C@@H](O)[C@@H]3NC(=O)[C@H](NC(=O)[C@@H]4NC(=O)[C@@H](NC2=O)c2cc(O)cc(c2)Oc2cc1ccc2O)c1ccc(O)c(c1)-c1c(O)cc(O)cc1[C@@H](C(=O)NC(CCC(=O)O)C(=O)O)NC3=O (stereo partly specified)	> 128 µg/mL	0.12 µg/mL (≈ 0.0904 µM)	82000 M⁻¹	0.12 µg/mL (≈ 0.0904 µM)	> 128 µg/mL	> 128 µg/mL	0.5 µg/mL (≈ 0.376 µM)	0.12 µg/mL (≈ 0.0904 µM)	0.12 µg/mL (≈ 0.0904 µM)	5 mg/kg	
CN(C)CCCCCCCNC(=O)[C@H]1NC(=O)[C@H]2NC(=O)[C@H](NC(=O)[C@@H]3NC(=O)[C@H]4NC(=O)[C@@H](Cc5ccc(c(Cl)c5)Oc5cc3cc(c5O)Oc3ccc(cc3Cl)[C@H]2O)NC(=O)[C@H](N)c2ccc(O)c(c2)Oc2cc(O)cc4c2)c2ccc(O)c(c2)-c2c(O)cc(O)cc21	128 µg/mL (≈ 95.6 µM)	0.06 µg/mL (≈ 0.0448 µM)	50000 M⁻¹	0.12 µg/mL (≈ 0.0896 µM)	128 µg/mL (≈ 95.6 µM)	16 µg/mL (≈ 11.9 µM)	0.12 µg/mL (≈ 0.0896 µM)	0.06 µg/mL (≈ 0.0448 µM)	0.06 µg/mL (≈ 0.0448 µM)	0.95 mg/kg	0.12 µg/mL (≈ 0.0896 µM)
CNCCN(C)C(=O)[C@H]1NC(=O)[C@H]2NC(=O)[C@H](NC(=O)[C@@H]3NC(=O)[C@H]4NC(=O)[C@@H](Cc5ccc(c(Cl)c5)Oc5cc3cc(c5O)Oc3ccc(cc3Cl)[C@H]2O)NC(=O)[C@H](N)c2ccc(O)c(c2)Oc2cc(O)cc4c2)c2ccc(O)c(c2)-c2c(O)cc(O)cc21	> 128 µg/mL	0.06 µg/mL (≈ 0.0473 µM)		0.12 µg/mL (≈ 0.0946 µM)	64 µg/mL (≈ 50.4 µM)	16 µg/mL (≈ 12.6 µM)	0.12 µg/mL (≈ 0.0946 µM)	0.12 µg/mL (≈ 0.0946 µM)	0.12 µg/mL (≈ 0.0946 µM)	1.25 mg/kg	0.12 µg/mL (≈ 0.0946 µM)
NCCCNC(=O)[C@H]1NC(=O)[C@H]2NC(=O)[C@H](NC(=O)[C@@H]3NC(=O)[C@H]4NC(=O)[C@@H](Cc5ccc(c(Cl)c5)Oc5cc3cc(c5O)Oc3ccc(cc3Cl)[C@H]2O)NC(=O)[C@H](N)c2ccc(O)c(c2)Oc2cc(O)cc4c2)c2ccc(O)c(c2)-c2c(O)cc(O)cc21	32 µg/mL (≈ 25.5 µM)	0.06 µg/mL (≈ 0.0478 µM)	26000 M⁻¹	0.12 µg/mL (≈ 0.0956 µM)	32 µg/mL (≈ 25.5 µM)	4 µg/mL (≈ 3.19 µM)	0.12 µg/mL (≈ 0.0956 µM)	0.06 µg/mL (≈ 0.0478 µM)	0.12 µg/mL (≈ 0.0956 µM)	1.25 mg/kg	0.12 µg/mL (≈ 0.0956 µM)
